Measured values taken from ChEMBL document CHEMBL3407415, “Synthesis and anticancer activities of ceritinib analogs modified in the terminal piperidine ring” (Eur J Med Chem, 2015).
The source made the active and inactive calls. No cut-off for these calls is given here.

Experiments:
NCI-H2228 [1] = assay: Cytotoxicity against human NCI-H2228 cells assessed as cell viability after 72 hrs by MTS assay; format: functional, cell-based; settings: NCI-H2228, 72 h
How it was run: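 H2228 cells seeded and grown 24 h, then exposed in triplicate to a range of concentrations for 72 h at 37 °C, 5% CO₂. MTS (5 mg/mL solution) added for 4 h, medium removed, plates shaken, absorbance read at 570 nm. Inhibition computed against controls. IC50 = concentration giving 50% growth inhibition.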

NCI-H2228 [2] = assay: Antitumor activity against human NCI-H2228 cells xenografted in Rowett nude rat assessed as tumor growth inhibition at 38.28 mg/kg/day, po administered for 14 days measured on day 15 relative to vehicle-treated control; format: functional; settings: read-out: TGI
How it was run: (§1)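 RNU nude rats carrying H2228 tumours, randomized at mean tumour size 150 mm³ (n = 6 per group). Dosed by oral gavage, vehicle 0.5% MC/0.5% Tween 80, 10 μL/g body weight, daily for 14 days starting day 15 post-implant. Tumour volume = ab²/2. Rats killed after 14 days and tumours excised and weighed. Inhibition = (control mean tumour weight − treated mean)/control mean × 100%.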

Rattus norvegicus [3] = assay: Toxicity in Rowett nude rat xenografted with human NCI-H2228 cells assessed as body weight reduction at 38.28 mg/kg/day, po administered for 14 days measured during compound treatment; format: organism-based; design: route oral; settings: in vivo, 336 h
How it was run: (§2)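 H2228 xenograft-bearing RNU nude rats (n = 6 per group, mean starting tumour 150 mm³) given daily oral gavage in 0.5% MC/0.5% Tween 80, 10 μL/g, for 14 consecutive days. Body weight tracked regularly throughout dosing.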

Rattus norvegicus [4] = assay: Prodrug conversion in Sprague-Dawley rat assessed as release of ceritinib in plasma at 38.28 mg/kg, po measured over 24 hrs by HPLC analysis; format: ADME, organism-based; design: dose 38.28 mg/kg, route oral; settings: in vivo
How it was run: (§3)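 Male SD rats, 200–220 g, randomized into three groups (n = 4). Single oral gavage dose in 0.5% MC/0.5% Tween 80 at 10 μL/g. Plasma sampled at 0.5, 1, 3, 5, 8 and 24 h, deproteinized with ethyl acetate, vortexed and centrifuged at 4000 rpm for 5 min. Organic phase analysed for ceritinib by HPLC.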

NCI-H2228 [5] = assay: Antitumor activity against human NCI-H2228 cells xenografted in Rowett nude rat assessed as tumor growth inhibition at 30 mg/kg/day, po administered for 14 days measured on day 15; format: functional, organism-based; how it was run: as §1
Plasma = assay: Drug uptake in Sprague-Dawley rat plasma at 25 mg/kg, po measured over 24 hrs by HPLC analysis; format: ADME, organism-based; design: dose 25 mg/kg, route oral; settings: in vivo; how it was run: as §3
NCI-H2228 [6] = assay: Antitumor activity against human NCI-H2228 cells xenografted in Rowett nude rat assessed as tumor growth inhibition at 36.24 mg/kg/day, po administered for 14 days measured on day 15; format: functional, organism-based; how it was run: as §1
Rattus norvegicus [7] = assay: Toxicity in Rowett nude rat xenografted with human NCI-H2228 cells assessed as body weight reduction at 36.24 mg/kg/day, po administered for 14 days measured during compound treatment; format: organism-based; design: route oral; settings: in vivo, 336 h; how it was run: as §2
Rattus norvegicus [8] = assay: Prodrug conversion in Sprague-Dawley rat assessed as release of ceritinib in plasma at 36.24 mg/kg, po measured over 24 hrs by HPLC analysis; format: ADME, organism-based; design: dose 36.24 mg/kg, route oral; settings: in vivo; how it was run: as §3

Structure (SMILES): Cc1cc(Nc2ncc(Cl)c(Nc3ccccc3S(=O)(=O)C(C)C)n2)c(OC(C)C)cc1C1CCN(P(=O)(Oc2ccccc2)Oc2ccccc2)CC1
- IC50 (NCI-H2228 [1]): 14.4 µM

Structure (SMILES): CCCCCOC(=O)N1CCC(c2cc(OC(C)C)c(Nc3ncc(Cl)c(Nc4ccccc4S(=O)(=O)C(C)C)n3)cc2C)CC1
- IC50 (NCI-H2228 [1]): 67.2 µM

Structure (SMILES): COC(=O)N1CCC(c2cc(OC(C)C)c(Nc3ncc(Cl)c(Nc4ccccc4S(=O)(=O)C(C)C)n3)cc2C)CC1
- IC50 (NCI-H2228 [1]): 1.11 µM

Structure (SMILES): Cc1cc(Nc2ncc(Cl)c(Nc3ccccc3S(=O)(=O)C(C)C)n2)c(OC(C)C)cc1C1CCN(C(=O)OCOP(=O)(O)O)CC1
- IC50 (NCI-H2228 [1]): 0.024 µM
- inhibition in vivo at 38.28 mg/kg/day (NCI-H2228 [2]): 80%
- Activity (Rattus norvegicus [3]): Non-toxic
- Drug metabolism (Rattus norvegicus [4]): metabolite_notdetected

Structure (SMILES): CCC(C)OC(=O)N1CCC(c2cc(OC(C)C)c(Nc3ncc(Cl)c(Nc4ccccc4S(=O)(=O)C(C)C)n3)cc2C)CC1 (stereo not given)
- IC50 (NCI-H2228 [1]): 7.4 µM

Structure (SMILES): Cc1cc(Nc2ncc(Cl)c(Nc3ccccc3S(=O)(=O)C(C)C)n2)c(OC(C)C)cc1C1CCN(C(=O)OCOP(=O)(OCc2ccccc2)OCc2ccccc2)CC1
- IC50 (NCI-H2228 [1]): 1.04 µM

Structure (SMILES): Cc1cc(Nc2ncc(Cl)c(Nc3ccccc3S(=O)(=O)C(C)C)n2)c(OC(C)C)cc1C1CCNCC1 [CERITINIB]
- IC50 (NCI-H2228 [1]): 0.103 µM
- TGI (NCI-H2228 [5]): Active
- Drug uptake (Plasma): Active

Structure (SMILES): CCOP(=O)(OCC)N1CCC(c2cc(OC(C)C)c(Nc3ncc(Cl)c(Nc4ccccc4S(=O)(=O)C(C)C)n3)cc2C)CC1
- IC50 (NCI-H2228 [1]): 0.571 µM

Structure (SMILES): Cc1cc(Nc2ncc(Cl)c(Nc3ccccc3S(=O)(=O)C(C)C)n2)c(OC(C)C)cc1C1CCN(P(=O)(O)OCc2ccccc2)CC1
- IC50 (NCI-H2228 [1]): 0.0574 µM

Structure (SMILES): CCOC(=O)N1CCC(c2cc(OC(C)C)c(Nc3ncc(Cl)c(Nc4ccccc4S(=O)(=O)C(C)C)n3)cc2C)CC1
- IC50 (NCI-H2228 [1]): 1.2 µM

Structure (SMILES): Cc1cc(Nc2ncc(Cl)c(Nc3ccccc3S(=O)(=O)C(C)C)n2)c(OC(C)C)cc1C1CCN(P(=O)(OCc2ccccc2)OCc2ccccc2)CC1
- IC50 (NCI-H2228 [1]): 2.69 µM

Structure (SMILES): CC(=O)OCOC(=O)N1CCC(c2cc(OC(C)C)c(Nc3ncc(Cl)c(Nc4ccccc4S(=O)(=O)C(C)C)n3)cc2C)CC1
- IC50 (NCI-H2228 [1]): 0.12 µM
- TGI (NCI-H2228 [6]): inactive
- Activity (Rattus norvegicus [7]): Non-toxic
- Drug metabolism (Rattus norvegicus [8]): metabolite_notdetected
